Drawing on PMC9810445 (Biomolecules & Therapeutics, 2022), this text covers Kd for three compounds.

The target in this assay is T1, CYP6A8 (Drosophila melanogaster, UniProt Q27593).
T1 sequence (Q27593 1-506): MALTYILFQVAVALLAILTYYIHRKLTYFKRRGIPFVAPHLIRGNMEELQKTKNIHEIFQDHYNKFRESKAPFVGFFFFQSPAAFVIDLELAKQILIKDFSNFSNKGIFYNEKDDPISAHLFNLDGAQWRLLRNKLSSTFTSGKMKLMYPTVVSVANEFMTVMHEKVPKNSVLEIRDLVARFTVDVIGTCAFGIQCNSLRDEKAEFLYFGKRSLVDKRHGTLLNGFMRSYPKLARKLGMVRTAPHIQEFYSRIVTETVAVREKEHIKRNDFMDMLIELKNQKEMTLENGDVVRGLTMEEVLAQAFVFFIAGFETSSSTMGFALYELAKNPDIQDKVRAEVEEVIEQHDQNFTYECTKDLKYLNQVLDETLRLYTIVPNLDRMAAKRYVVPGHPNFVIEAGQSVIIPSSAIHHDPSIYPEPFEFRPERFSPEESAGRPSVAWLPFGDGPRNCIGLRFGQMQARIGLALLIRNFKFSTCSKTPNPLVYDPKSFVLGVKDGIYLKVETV
In words: UV-visible spectral binding titration. The gist of the method: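 Recombinant C-terminally His6-tagged CYP6A8 was expressed in E. coli from pCW and purified by Ni2+-NTA chromatography. Enzyme was diluted to 1 µM in 100 mM potassium phosphate (pH 7.6) and split between sample and reference cuvettes. Fatty acid was added stepwise and 350–500 nm difference spectra were recorded. Kd was derived by plotting the peak-to-trough absorbance difference against ligand concentration.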
`CCCCCCCC(=O)O` [octanoic acid]: the Kd worked out at 713 ± 46 µM. In turn, `CCCCCCCCCC(=O)O` [capric acid] gave a Kd of 144 ± 20 µM. With `CCCCCCCCCCCC(=O)O` [lauric acid] the figure was 28 ± 4 µM.

A word on the Kd: it is the free concentration of one partner at which half of the binding sites on the other are occupied at equilibrium, for simple one-to-one binding. A low value points to higher affinity.
